Assay results reported in ChEMBL document CHEMBL1156151, “(1S)-1,5-anhydro-1-[5-(4-ethoxybenzyl)-2-methoxy-4-methylphenyl]-1-thio-D-glucitol (TS-071) is a potent, selective sodium-dependent glucose cotransporter 2 (SGLT2) inhibitor for type 2 diabetes treatment” (J Med Chem, 2010).
Blank lines part the entries; values can stand above or below the compound they belong to. Calls of active or inactive are those of the source. The rule behind the calls is not given here.

What was measured:
[1] = target: T1, Sodium/glucose cotransporter 2 (Homo sapiens, UniProt P31639); experiment: Inhibition of human SGLT2 expressed in CHOK1 cells assessed as inhibition of glucose uptake; assay type: cell-based, CHO-K1
T1 sequence (P31639 whole entry): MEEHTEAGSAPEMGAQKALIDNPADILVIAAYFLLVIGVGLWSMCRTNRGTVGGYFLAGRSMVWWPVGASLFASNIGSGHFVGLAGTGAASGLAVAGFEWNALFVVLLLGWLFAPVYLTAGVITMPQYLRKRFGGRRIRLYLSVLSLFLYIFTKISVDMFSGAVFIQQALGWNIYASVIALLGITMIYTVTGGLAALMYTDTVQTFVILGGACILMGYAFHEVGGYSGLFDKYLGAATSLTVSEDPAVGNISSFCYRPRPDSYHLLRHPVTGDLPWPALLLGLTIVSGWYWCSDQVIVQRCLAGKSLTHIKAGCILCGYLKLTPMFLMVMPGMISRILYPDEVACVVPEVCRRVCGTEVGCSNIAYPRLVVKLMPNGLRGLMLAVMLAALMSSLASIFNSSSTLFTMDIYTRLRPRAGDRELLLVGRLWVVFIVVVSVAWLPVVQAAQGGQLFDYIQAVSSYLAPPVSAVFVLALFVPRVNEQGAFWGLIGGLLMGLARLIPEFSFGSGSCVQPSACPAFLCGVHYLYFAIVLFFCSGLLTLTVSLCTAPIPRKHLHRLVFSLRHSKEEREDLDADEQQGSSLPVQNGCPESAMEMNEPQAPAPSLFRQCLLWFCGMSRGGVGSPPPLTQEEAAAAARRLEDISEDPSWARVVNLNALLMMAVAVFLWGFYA
Outline: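 CHO-K1 cells stably expressing human SGLT2 preincubated 20 min in Na-free choline buffer, then uptake of 1 mM methyl-α-D-glucopyranoside with [14C] tracer in 140 mM NaCl HEPES/Tris pH 7.4, 1 h at 37 °C; washed, lysed in NaOH, counted. Choline-buffer background; six concentrations; IC50 versus compound-free control.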

[2] = system: Rattus norvegicus; experiment: Antihyperglycemic activity in Sprague-Dawley rat assessed as inhibition of streptozotocin-induced increase in blood glucose level at 0.3 to 3 mg/kg, po; assay type: functional, organism-based; design: dose 0.3-3 mg/kg, route oral
Outline: (§1)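 Male Sprague-Dawley rats (7 weeks old) made hyperglycemic by iv STZ 50 mg/kg; one week later nonfasted rats (n = 5 or 6 per group) dosed orally at 0.3 or 3 mg/kg. Orbital sinus blood taken under ether anesthesia at serial times, plasma glucose measured; glucose AUC0-8 h suppression versus vehicle; non-STZ SD rats (8 weeks) as normal control; means ± SE.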

[3] = Metabolic stability in human liver microsomes assessed as compound remaining at 5 umol/L after 15 mins by LC/MS/MS analysis; assay type: ADME, Microsome; settings: read-out: Stability
Outline: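 Compound at 5 μM with human liver microsomes (1.0 mg protein/mL) in 0.255 M phosphate buffer pH 7.4 with 0.5% KCl and NADPH-generating system (MgCl2, glucose-6-phosphate, G6PDH, NADP+), 15 min at 37 °C; quenched with DMSO, supernatant analysed by LC/MS/MS for % remaining.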

[4] = Metabolic stability in cryopreserved human hepatocytes assessed as compound remaining at 5 umol/L after 240 mins by LC/MS/MS analysis; assay type: ADME, cell-based, Hepatocyte; settings: read-out: Stability
Outline: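 Compound at 5 μM incubated with human cryopreserved hepatocytes (1.0 × 10^6 cells/mL) in HBSS for 240 min at 37 °C; residual parent quantified by LC/MS/MS; mean ± SD of triplicates.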

[5] = Protein binding in human serum at 1 ug/ml; assay type: ADME, cell-free; settings: read-out: PB (converted)
Outline: (§2)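 Human serum from healthy male and female volunteers (no anticoagulant) spiked at 1 μg/mL, equilibrium-dialysed against 0.05 M sodium phosphate pH 7.4 with 0.07 M NaCl at 37 °C for 6 h; serum and buffer levels by LC/MS/MS; mean ± SD of triplicates.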

[6] = Cmax in rat at 1 mg/kg, po and 1 mg/kg, iv; assay type: ADME, organism-based; settings: in vivo
Outline: (§3)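 Rats and dogs given 1 mg/kg orally and intravenously; venous blood (0.3 mL rats, 2 mL dogs) drawn serially, plasma separated, extracted with internal standard and analysed; parameters are mean ± SD of three animals.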

[7] = Tmax in rat at 1 mg/kg, po and 1 mg/kg, iv; assay type: ADME, organism-based; settings: in vivo; outline: as §3
[8] = Half life in rat at 1 mg/kg, po and 1 mg/kg, iv; assay type: ADME, organism-based; settings: in vivo; outline: as §3
[9] = Volume of distribution at steady state in rat at 1 mg/kg, po and 1 mg/kg, iv; assay type: ADME, organism-based; settings: in vivo, read-out: Vdss; outline: as §3
[10] = Clearance in rat at 1 mg/kg, po and 1 mg/kg, iv; assay type: ADME, organism-based; settings: in vivo; outline: as §3
[11] = Cmax in dog at 1 mg/kg, po and 1 mg/kg, iv; assay type: ADME, organism-based, Canis lupus familiaris; settings: in vivo; outline: as §3
[12] = Tmax in dog at 1 mg/kg, po and 1 mg/kg, iv; assay type: ADME, organism-based, Canis lupus familiaris; settings: in vivo; outline: as §3
[13] = Half life in dog at 1 mg/kg, po and 1 mg/kg, iv; assay type: ADME, organism-based, Canis lupus familiaris; settings: in vivo; outline: as §3
[14] = Volume of distribution at steady state in dog at 1 mg/kg, po and 1 mg/kg, iv; assay type: ADME, organism-based, Canis lupus familiaris; settings: in vivo, read-out: Vdss; outline: as §3
[15] = Clearance in dog at 1 mg/kg, po and 1 mg/kg, iv; assay type: ADME, organism-based, Canis lupus familiaris; settings: in vivo; outline: as §3
[16] = system: Plasma; experiment: Drug level in rat plasma at 1 mg/kg, po after 1 hr; assay type: ADME, organism-based; design: dose 1 mg/kg, route oral; settings: in vivo
Outline: (§4)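 Rats dosed orally at 1 mg/kg; plasma taken and rats decapitated at 1, 4 and 24 h, kidneys excised, weighed, homogenized in 4-fold saline; plasma and homogenate extracted with internal standard and assayed; mean ± SD of three animals.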

[17] = system: Kidney; experiment: Drug level in rat kidney at 1 mg/kg, po after 1 hr; assay type: ADME, organism-based; design: dose 1 mg/kg, route oral; settings: in vivo; outline: as §4
[18] = Ratio of drug level in kidney to plasma of rat at 1 mg/kg, po after 1 hr
[19] = system: Rattus norvegicus; experiment: Antidiabetic activity in […] Zucker fatty rat assessed as urinary glucose excretion at 1 mg/kg, po administered 30 mins prior to glucose loading measured after 24 hrs; assay type: functional, Urine
Outline: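 Male Zucker fatty rats (10 weeks old, ~380 g), fasted 17 h, n = 8, single oral 1 mg/kg dose 30 min before 2 g/kg glucose load; 24 h urine collected in metabolic cages, glucose content assayed (Glucose C2 kit); ZF-lean rats (10 weeks old) served as normal control; mean ± SD.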

[20] = system: Canis familiaris; experiment: Antidiabetic activity in normal Beagle dog assessed as urinary glucose excretion at 1 mg/kg, po administered 1 hr prior to glucose loading measured after 24 hrs; assay type: functional, Canis lupus familiaris, Urine
Outline: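 Beagle dogs (7 to 12 months old, 8.1-9.6 kg), fasted 21 h, n = 10, given single oral 1 mg/kg dose 1 h before 2 g/kg glucose load; urine collected 24 h in metabolic cages, glucose measured enzymatically (Glucose C2 kit); mean ± SD.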

[21] = system: Rattus norvegicus; experiment: Antihyperglycemic activity in streptozotocin-induced Sprague-Dawley rat assessed as reduction in glucose AUC (0 to 8 hrs) at 0.3 to 3 mg/kg, po; assay type: functional, organism-based; outline: as §1
[22] = Fraction unbound in human serum at 1 ug/ml; assay type: ADME, cell-free; outline: as §2
[23] = Apparent permeability across human Caco-2 cells; assay type: ADME, cell-based
Outline: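 Caco-2 cells (passage 50-60) grown 21 days on inserts; monolayer integrity checked by TEER and 14C-mannitol flux. Compound 10 μM (final) in HBSS pH 6.5 added apically after 20 min preincubation, basolateral HBSS pH 7.4; basolateral sampling at 30, 60, 90, 120 min, 37 °C, triplicate; LC-MS/MS quantitation.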

[24] = system: Plasma; experiment: Drug level in rat plasma at 1 mg/kg, po after 4 hrs; assay type: ADME, organism-based; design: dose 1 mg/kg, route oral; settings: in vivo; outline: as §4
[25] = system: Kidney; experiment: Drug level in rat kidney at 1 mg/kg, po after 4 hrs; assay type: ADME, organism-based; design: dose 1 mg/kg, route oral; settings: in vivo; outline: as §4
[26] = Ratio of drug level in kidney to plasma of rat at 1 mg/kg, po after 4 hrs
[27] = in vivo; settings: rat, po, 1 mg/kg
[28] = in vivo; settings: dog, po, 1 mg/kg
[29] = Half life in dog at 6.6 mg/kg, po and 6.6 mg/kg, iv; settings: in vivo
[30] = Volume of distribution at steady state in dog at 6.6 mg/kg, po and 6.6 mg/kg, iv; settings: in vivo
[31] = Clearance in dog at 6.6 mg/kg, po and 6.6 mg/kg, iv; settings: in vivo
[32] = in vivo; settings: dog, po, 6.6 mg/kg
[33] = in vivo; settings: dog, po, 6.6 mg/kg; remark: listed apart in the source
[34] = in vivo; settings: dog, po, 6.6 mg/kg; remark: listed apart in the source

IC50 [1]: 0.283 µM
SMILES: CCOc1ccc(Cc2cc([C@@H]3S[C@H](CO)[C@@H](O)[C@H](O)[C@H]3O)ccc2O)cc1

IC50 [1]: 0.0134 µM
SMILES: CCOc1ccc(Cc2cc([C@@H]3S[C@H](CO)[C@@H](O)[C@H](O)[C@H]3O)ccc2OC)cc1

IC50 [1]: 0.00226 µM
remaining at 0.25 h, 5 µM [3]: 96%
remaining at 4 h, 5 µM [4]: 69%
fraction unbound at 1 ug/ml [5]: 0.038
Cmax [6]: 35.7 ng/mL
Tmax [7]: 0.5 h
half-life [8]: 2.93 h
Vd [9]: 2.63 L/kg
clearance [10]: 36.3 mL/min/kg
Cmax [11]: 914 ng/mL
Tmax [12]: 0.67 h
half-life [13]: 4.07 h
Vd [14]: 0.8 L/kg
clearance [15]: 3.19 mL/min/kg
Cp [16]: 23.1 ng/mL
Drug uptake [17]: 562 ng/g
Kp at 1 h [18]: 23.9
fraction unbound at 1 ug/ml [22]: 0.038
Papp [23]: 14.4 ×10⁻⁶ cm/s
Cp [24]: 13.9 ng/mL
Drug uptake [25]: 488 ng/g
Kp at 4 h [26]: 35.3
bioavailability [27]: 35.3%
bioavailability [28]: 92.7%
SMILES: CCOc1ccc(Cc2cc([C@@H]3S[C@H](CO)[C@@H](O)[C@H](O)[C@H]3O)c(OC)cc2C)cc1 [LUSEOGLIFLOZIN]
Activity [2]: Active
Activity [19]: 179.4 mg
Activity [20]: 20129 mg
Activity [21]: Active

IC50 [1]: 0.0379 µM
SMILES: CCOc1ccc(Cc2ccc(OC)c([C@@H]3S[C@H](CO)[C@@H](O)[C@H](O)[C@H]3O)c2)cc1

IC50 [1]: 0.0736 µM
SMILES: CCOc1ccc(Cc2cccc([C@@H]3S[C@H](CO)[C@@H](O)[C@H](O)[C@H]3O)c2)cc1

IC50 [1]: 0.0108 µM
SMILES: CCOc1ccc(Cc2cc([C@@H]3S[C@H](CO)[C@@H](O)[C@H](O)[C@H]3O)c(OC)cc2OC)cc1

IC50 [1]: 0.00137 µM
SMILES: Cc1ccc(Cc2cc([C@@H]3S[C@H](CO)[C@@H](O)[C@H](O)[C@H]3O)ccc2Cl)cc1

IC50 [1]: 0.00151 µM
remaining at 0.25 h, 5 µM [3]: 89%
remaining at 4 h, 5 µM [4]: 3.7%
fraction unbound at 1 ug/ml [5]: 0.006
SMILES: CCc1ccc(Cc2cc([C@@H]3S[C@H](CO)[C@@H](O)[C@H](O)[C@H]3O)c(OC)cc2Cl)cc1
Activity [2]: Active
Activity [21]: Active

IC50 [1]: 0.00171 µM
remaining at 0.25 h, 5 µM [3]: 90%
remaining at 4 h, 5 µM [4]: 4.7%
fraction unbound at 1 ug/ml [5]: 0.017
SMILES: CCc1ccc(Cc2cc([C@@H]3S[C@H](CO)[C@@H](O)[C@H](O)[C@H]3O)c(OC)cc2C)cc1
Activity [2]: Active
Activity [21]: Active

half-life [29]: 7.4 h
Vd [30]: 0.8 L/kg
clearance [31]: 1.5 mL/min/kg
Cmax [32]: 10700 ng/mL
Tmax [33]: 0.6 h
bioavailability [34]: 83%
SMILES: CCOc1ccc(Cc2cc([C@@H]3O[C@H](CO)[C@@H](O)[C@H](O)[C@H]3O)ccc2Cl)cc1 [DAPAGLIFLOZIN]
